Read-outs that look alike come from different tables or passages of the source.
Assays:
UACC903 cells = experiment: Annexin V and Caspase 3/7 activity assays; format: cell-based, human; settings: UACC903, 24 h; for cells positive for Annexin V, Caspase 3/7 activity and 7-AAD: concentration not stated at place (25 and 50 μM tested)
Method in brief: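 UACC903 cells exposed to test compound at 25 and 50 μM for 24 h. Floating and adherent cells analysed on a Muse cell analyzer using two kits. The Annexin V/7-AAD kit sorts cells into live, early apoptotic (Annexin V+/7-AAD−), late apoptotic (double positive) and necrotic (7-AAD only) quadrants. The caspase-3/7 kit uses NucView, a DEVD-linked DNA dye released by active caspase 3/7, plus 7-AAD as dead-cell marker.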

UACC903 melanoma cells = experiment: Live/Dead assay, UACC903 cells; format: cell-based, human
Method in brief: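 2 × 10^5 cells incubated with test compound (25 and 50 μM) for 24 h at 37 °C. Cells then stained with 5 μM ethidium homodimer plus 5 μM calcein-AM for 30 min at 37 °C. Imaged by fluorescence microscopy: green esterase-retained calcein marks live cells, red marks membrane-damaged dead cells. Percentage of dead cells quantified from images.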

[1] = test system: MCF10A, the human breast epithelial cell line; experiment: MTT cell viability assay, normal MCF10A cells; format: cell-based; settings: 25 μM, 48 h
[2] = test system: cancer cell lines (UACC903, MCF-7 and MDA-MB-231); experiment: MTT cell viability at 25 μM, values stated jointly for cancer cell lines; format: cell-based; settings: 48 h, read-out: cell viability of cancer cell lines
[3] = test system: 1205Lu and A375M cell lines; experiment: MTT cell viability assay, values stated jointly for 1205Lu and A375M; format: cell-based; settings: Homo sapiens, 48 h, read-out: IC50, 1205Lu and A375M stated jointly in text
Method in brief: (§1)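 Cells kept in DMEM with 10% FBS and penicillin/streptomycin at 37 °C. Seeded at 3,000 cells/well and treated in triplicate with a test compound series (0.5–25 μM for 48 h; 72 h exposure also run for CHL-1/UACC 903). MTT (5 mg/mL stock in PBS) added for 3 h at 37 °C, formazan dissolved in DMSO, absorbance read at 570 nm with 630 nm background subtracted. IC50 from non-linear curve fits.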

[4] = test system: PARP, Bcl-2, Bcl-xL, Survivin in CHL-1 and UACC903 melanoma cells; experiment: Western blot of survival and apoptosis proteins; format: cell-based, human; settings: CHL-1 and UACC903, 24 h
Method in brief: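 CHL-1 and UACC903 cells (2 × 10^6) treated with test compound at set concentrations for 24 h. Whole-cell lysates resolved by SDS-PAGE and transferred to PVDF. Blots probed for PARP, […], survivin and Bcl-xL, with β-actin as loading control, and detected by enhanced chemiluminescence.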

[5] = test system: CHL-1 and UACC 903 melanoma cells; experiment: MTT cell viability assay, values stated jointly for CHL-1 and UACC 903; format: cell-based; settings: Homo sapiens, read-out: IC50, CHL-1 and UACC 903 stated jointly in text
Method in brief: as §1

[6] = test system: Panc-1, MDA-MB-231, MCF-7 and HCT116 cells; format: cell-based; settings: 48 h, read-out: IC50s against all the cell lines tested (Panc-1, MDA-MB-231, MCF-7, HCT116)
[7] = test system: CHL-1 (BRAF wild-type) melanoma cells; experiment: MTT cell viability assay, CHL-1 melanoma cells; format: cell-based; settings: Homo sapiens, CHL-1, 72 h, read-out: Melanoma cells IC50 (μM) CHL-1
[8] = test system: UACC 903 (BRAF-mutant) melanoma cells; experiment: MTT cell viability assay, UACC 903 melanoma cells; format: cell-based; settings: Homo sapiens, UACC-903, 72 h, read-out: Melanoma cells IC50 (μM) UACC 903

| Compound | necrotic death (cells only positive for 7-AAD) (UACC903 cells) | cells positive for Annexin V, Caspase 3/7 activity and 7-AAD (UACC903 cells) | cell death in Live/Dead assay, human melanoma cells (UACC903 melanoma cells; 25 μM concentration, cell line not specified at place) | potency towards melanoma cells (UACC903) as compared to normal MCF10A cells [1] | viability at 25 µM [2] | IC50 [3] | PARP cleavage (Western blot) [4] | levels of anti-apoptotic proteins Bcl-2, Bcl-xL and Survivin (Western blot) [4] | IC50 ([5]; 48 h) | IC50 ([5]; 72 h) | IC50 [6] | cell death in Live/Dead assay, UACC903 (UACC903 melanoma cells; 25 μM, 24 h) | IC50 [7] | IC50 [8] |
| --- | --- | --- | --- | --- | --- | --- | --- | --- | --- | --- | --- | --- | --- | --- |
| O=C1NC(=S)NC(=O)C1=C/C=C/c1cccs1 [Compound 2b, 5-(3-Thiophen-2-yl-allylidene)-2-thioxo-dihydro-pyrimidine-4,6-dione] | not detected | More than 70% | 65–70% | three-fold more potent | 20 to 30% | 10.6 to 14.8 µM | induced PARP cleavage | reduced the levels of anti-apoptotic proteins Bcl-2, Bcl-xL and Survivin in a dose-dependent manner | 6.5 to 8.1 µM | 3.8 to 4 µM | – | – | – | – |
| O=C1NC(=S)NC(=O)C1=C/C=C/c1cccc2ccccc12 [Compound 2d, 5-(3-Naphthalen-1-yl-allylidene)-2-thioxo-dihydro-pyrimidine-4,6-dione] | – | – | – | – | – | – | – | – | – | – | 3.6 to 7.9 µM | – | – | – |
| O=C1NC(=S)N(c2ccccc2)C(=O)/C1=C/C=C/c1cccs1 [Compound 8b, 1-Phenyl-5-(3-thiophen-2-yl-allylidene)-2-thioxo-dihydro-pyrimidine-4,6-dione] | not detected | More than 70% | – | three-fold more potent | 20 to 30% | 10.6 to 14.8 µM | induced PARP cleavage | reduced the levels of anti-apoptotic proteins Bcl-2, Bcl-xL and Survivin in a dose-dependent manner | 6.5 to 8.1 µM | 3.8 to 4 µM | – | 25% | – | – |
| CCCS(=O)(=O)Nc1ccc(F)c(C(=O)c2c[nH]c3ncc(-c4ccc(Cl)cc4)cc23)c1F [PLX-4032, vemurafenib] | – | – | – | – | – | – | – | – | – | – | – | – | 13.7 ± 1.7 µM | 3.6 ± 1.1 µM |

From PMC5736457 (European journal of medicinal chemistry, 2017)
